Compounds with a hit are over-represented: about 1.7% of the library has one in this group of screens.
Scp1 inh – blocks human Scp-1 phosphatase activity; Q9GZU7; Recombinant Scp1, phosphopeptide, malachite green phosphate absorbance; inhibition, % at 20 µM; AID 493091; 0.88% of 340,000 active;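 active means inhibition above about 50% at 20 µM, limit read from the data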;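 further: plate controls were DMSO wells with enzyme for no effect and wells lacking enzyme for full effect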
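Incubation: 45 min enzyme reaction at room temperature / System: truncated SCP-1 phosphatase (76-261aa) / Reagent: Phospho 17-mer peptide substrate / Buffer or medium: Acidic Tris acetate buffer with magnesium and detergent / Signal: absorbance at 630 nm / Doses: one concentration, 20 µM, with 1.0% DMSO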
DNMT1 block – inhibitors of human DNMT1 | P26358 | DNMT1 molecular beacon, Hinp1I cleavage, fluorescence | inhibition (reported as % activation of signal), % at 10 µM | 0.83% of 360,000 active; in the data active means inhibition above about 50%
STEP block – inhibitors of human striatal-enriched phosphatase STEP | P54829 | inhibition, % at 20 µM | recombinant STEP, OMFP fluorogenic substrate, fluorescence | 0.25% of 360,000 active | AID 588621;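 active means inhibition at 20 µM, scaled per plate between control wells, above about 37%, limit read from the data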;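 further: 0% = DMSO with enzyme and substrate and 100% = substrate only without enzyme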
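Assay system: isolated STEP enzyme. Buffer or medium: pH 6.0 Bis-Tris with DTT and Tween 20. Also added: fluorogenic phosphatase substrate OMFP at 25 µM final. Dosing: 20 µM, 1% DMSO. Timing: 20 min reaction, room temperature, in the dark. Measured by: fluorescence intensity, excitation 480 nm, emission 540 nm. Evaluation: normalized % inhibition.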
SUMO1 PPI mod – alters human SUMO1 binding to SIM partners; P63165; SUMO1 binding to a labelled peptide, TR-FRET, 1 h; inhibition, % at 20 µM; 0.33% of 360,000 active; in the data active means inhibition above about 37%
Target sequence (P63165 whole entry, looked up): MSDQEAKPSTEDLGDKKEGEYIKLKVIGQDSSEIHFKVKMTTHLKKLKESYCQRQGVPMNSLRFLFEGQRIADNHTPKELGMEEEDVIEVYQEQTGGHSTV
CASP6 VEID inh – inhibitors of human caspase-6. P55212. purified caspase-6, Z-VEID-R110 cleavage fluorescence. inhibition, % at 12.5 µM. 0.53% of 350,000 active;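 active means mean inhibition across replicates at least about 35%, with every replicate also reaching that limit, limit read from the data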;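 further: 0% = median of neutral control wells and 100% = no fluorescence left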
Target sequence (P55212 24-179 limits assumed): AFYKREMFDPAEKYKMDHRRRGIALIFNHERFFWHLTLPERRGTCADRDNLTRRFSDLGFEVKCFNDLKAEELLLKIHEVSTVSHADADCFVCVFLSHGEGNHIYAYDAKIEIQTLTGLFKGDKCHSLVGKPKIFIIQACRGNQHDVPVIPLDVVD
Target sequence (P55212 194-293 limits assumed): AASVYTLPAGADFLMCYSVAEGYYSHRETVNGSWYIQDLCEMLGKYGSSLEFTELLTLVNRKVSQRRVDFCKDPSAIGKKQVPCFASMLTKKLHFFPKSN
LMPTP inh – blocks human LMPTP phosphatase. inhibition, % at 20 µM. recombinant LMPTP-A, OMFP fluorogenic substrate, fluorescence intensity. 0.22% of 360,000 active. P24666;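 active means compounds that cut the enzyme signal by at least half of the control window in the single-dose screen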;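 further: plate controls were DMSO wells with enzyme plus substrate for no effect and substrate without enzyme for full effect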
Target sequence (P24666 whole entry, looked up): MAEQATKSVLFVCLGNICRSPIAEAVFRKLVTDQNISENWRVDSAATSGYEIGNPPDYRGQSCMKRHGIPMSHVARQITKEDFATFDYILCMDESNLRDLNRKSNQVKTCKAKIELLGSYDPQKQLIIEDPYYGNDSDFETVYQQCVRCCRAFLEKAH
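Test system: LMPTP-A, protein tyrosine phosphatase of low molecular weight; Input: 0.625 nM enzyme; Incubation: 50 min dark incubation at room temperature; Signal: endpoint fluorescence intensity from OMFP dephosphorylation; Read-out basis: % inhibition versus control wells.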
DNMT1 interf DR – counter-screen for DNMT1 inhibitors: spectral interference, dose response | shares compounds with DNMT1 block | molecular beacon fluorescence | IC50, µM | 200 tested, under 10 active; call rule not given here
DNMT1 confirm – confirmation of human DNMT1 inhibitors | shares compounds with DNMT1 block | DNMT1 molecular beacon HinP1I cleavage, fluorescence | inhibition, % at 10 µM | 8% of 2,300 active;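 active means average inhibition of at least 30% in the single-concentration confirmation test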
Beacon interf – shows spectral interference in the DNMT1 beacon assay; shares compounds with DNMT1 block; DNMT1 molecular beacon spectral interference counterscreen, fluorescence 485/520; activation (fluorescence interference), % at 10 µM; 1% of 2,300 active; AID 602387;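 active means activation of at least 30% at 10 µM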;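 further: DNMT1 catalytic domain with a HinP1I cleavage step and a FAM/dabcyl DNA beacon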
Numbers without * were called inactive; . = not tested or not shown.

SMILES	Scp1 inh	DNMT1 block	STEP block	SUMO1 PPI mod	CASP6 VEID inh	LMPTP inh	DNMT1 confirm	Beacon interf	others
CCOc1ccc(NC(=O)CN(C)C(=O)c2cc3c(s2)CCC3)cc1OCC	.	94*	5	16	1	17	15	-2
COc1ccc2c(c1OC)C(=O)OC2	-4	2	-3	5	1	-1	.	.
O=C(O)C1C=CCC(C(=O)O)C1 (stereo not given)	.	98*	-2	-2	5	0	3	5
COc1ccc(N=C2NC(=O)/C(=C\C=C\c3ccco3)S2)cc1	25	80*	6	24	.	32	3	-4
CC(=O)OC1CSc2nc3ccccc3n2C1 (stereo not given)	-8	-2	-3	-1	.	-1	.	.
Cc1cc(=O)n2[nH]c(-c3ccsc3-n3c(C)ccc3C)cc2n1	47	67*	-1	38	11	20	8	1
CO[C@H]1CN(C)C(=O)c2ccc(NC(=O)c3ccccc3)cc2OC[C@H](C)N(C(C)=O)C[C@@H]1C	.	.	.	.	1	.	.	.
O=C(Nc1ccc(Br)cn1)c1cccc(-c2cc3ccccc3oc2=O)c1	25	64*	5	-3	1	12	1	-4
O=C(N/N=C/c1cc(Br)c(O)c(Br)c1)c1cccc(C(F)(F)F)c1	-4	74*	-2	-1	.	-1	3	2
COc1ccc(C(CC(=O)N2CCOCC2)c2c(OC)cc(OC)c3c(-c4ccccc4)cc(=O)oc23)cc1 (stereo not given)	35	74*	0	-4	0	5	3	-2
C=CCn1c(SC(F)F)nc2scc(-c3ccco3)c2c1=O	-5	3	6	1	-2	4	.	.
CCCCn1c(=O)[nH]c(=O)c2c1nc(-c1ccc(-c3ccccc3)cc1)n2C	-1	28	0	-8	5	-2	.	.
COc1cc(OC)c(N(C)S(=O)(=O)c2cccc(C(=O)OCC(=O)N(C)Cc3ccccc3)c2)cc1Cl	-16	-11	-2	1	3	4	.	.
COc1ccc(CCN2CC(C(=O)OCC(=O)Nc3c(C)nn(-c4ccccc4)c3C)CC2=O)cc1OC (stereo not given)	1	86*	1	6	-2	0	4	4
CCOC(=O)c1cnn(-c2ccc(C)cc2)c1N	-5	1	-2	2	.	1	.	.
O=C(N/N=C/c1cccnc1)c1cc2c(ccc3ccccc32)o1	38	0	7	20	.	2	.	.
CC1=C(C(=O)Nc2ccc(C)cc2C)C(c2cccc(Cl)c2)n2nc(C(=O)OC(C)C)nc2N1 (stereo not given)	-4	39	-3	-1	0	-3	.	.
Nc1cc([N+](=O)[O-])ccc1O	1	0	0	-33	22	0	.	.
Cc1sc2nc(C(C)C)nc(SCC(=O)N3c4ccccc4CC3C)c2c1C (stereo not given)	-5	-2	0	2	.	3	.	.
CC(=O)Nc1ccc(CNc2nc3cc(-c4cccc(C(F)(F)F)c4)sc3c(=O)n2C)cc1	.	61*	0	-10	2	5	5	7
Cc1ccccc1CC1(CO)CCCN(C(=O)c2cccc(Cl)c2)C1 (stereo not given)	6	-1	-3	6	-2	0	.	.
CCOC(=O)c1c(NC(C)=O)sc2c(OCC(O)CN(CC)CC)c(Br)ccc12 (stereo not given)	7	76*	2	1	-30	4	7	2
COCCn1c(-c2ccc(-c3ccc([N+](=O)[O-])cc3Br)o2)nc2c1c(=O)[nH]c(=O)n2CC(C)C	-7	70*	0	-8	.	4	-1	-1
O=C1Nc2c(Cl)cc(Cl)cc2C1=O	-2	60*	2	-5	7	0	16	-13	DNMT1 interf DR=>99
COc1ccc(Cl)cc1S(=O)(=O)n1ccnc1C(C)C	-9	2	1	4	.	-1	.	.
SMILES	Scp1 inh	DNMT1 block	STEP block	SUMO1 PPI mod	CASP6 VEID inh	LMPTP inh	DNMT1 confirm	Beacon interf	others
Cc1ccc(COC(=O)Cc2coc3cc(O)ccc23)cc1	-7	2	0	9	0	4	.	.
COc1cc2cc(Oc3ccc4ccc(=O)oc4c3)c(=O)oc2cc1O[C@@H]1O[C@H](CO)[C@@H](O)[C@H](O)[C@H]1O	24	105*	1	4	.	2	61*	-1	DNMT1 interf DR=>99
COc1ccc2c3c(cccc13)C(=O)CC2	-12	128*	-92	-48	3	23	23	37*
CCNc1ccc(Br)cc(C(=O)/C=C/c2ccc(Cl)cc2)c1=O	-17	66*	2	20	.	22	4	1
O=C(/C=C/c1ccc(Br)o1)NCc1ccccc1	-2	74*	2	11	8	34	9	4
Cc1ccc(C)c(NC(=O)c2cnn3ccccc23)c1	-6	-1	-3	0	1	0	.	.
CCCCN(C(=O)c1cc(Cl)nc2ccccc12)c1c(N)n(CCC)c(=O)[nH]c1=O	.	3	-2	-3	0	0	.	.
O=C(COc1cccc(Br)c1)NN=C1c2ccccc2-c2ccccc21	-34	54*	0	-5	.	2	0	-5
CCCC(=O)N1CCC1(C)C(=O)NS(=O)(=O)c1cccc(F)c1 (stereo not given)	.	-1	2	2	-2	-1	.	.
COc1ccc(-c2c(C)nn3c(N4CCCCCC4)cc(C)nc23)cc1OC	1	-8	0	10	0	4	.	.
O=C(O)CC/C(=C\c1ccc(N2CCCC2)c([N+](=O)[O-])c1)c1nc2ccccc2s1	-2	-2	2	12	20	5	.	.
COc1ccc([C@H]2[C@H](C(=O)C(C)(C)C)N3N=Cc4ccccc4C3[C@]23N=C(c2ccccc2)OC3=O)cc1OC (stereo not given in full)	-5	55*	1	-5	.	1	3	2
CCOC(=O)c1ccc(N/N=C/c2cc(Br)cc([N+](=O)[O-])c2O)cc1	-5	70*	3	-3	1	2	7	2
O=C(NCCc1ccccc1O)c1cc2c(cc1[N+](=O)[O-])OCO2	0	43	-2	-33	-1	-1	1	5
COC(=O)CN1C(=O)S/C(=C/c2ccc(N3CCCCC3)o2)C1=O	0	67*	-58	-130	.	2	70*	52*
COC(=O)c1sccc1NC(=O)Nc1ccc(C)c(C)c1	-15	-3	0	-1	1	3	.	.
